Measurements: ChEMBL document CHEMBL1130383, “Anesthetic activity of novel water-soluble 2 beta-morpholinyl steroids and their modulatory effects at GABAA receptors” (J Med Chem, 1997)

Assays:
Mus musculus [1] = species: Mus musculus; test: Effect on interval between loss of righting reflex and return to righting reflex (sleep duration) was measured at a dose twice that of hypnotic dose; caused convulsions and was not tested for the sleeping duration; format: functional, organism-based
Mus musculus [2] = test: Hypnotic dose by observing loss of righting reflex for a minimum period of 30 sec in 50% of treated mice after iv administration; caused convulsions and not tested further; format: functional, organism-based
[3] = target: GABA-A receptor; anion channel; test: The concentration required to inhibit 50% of binding of [35S]TBPS to Gamma-aminobutyric acid A receptor to rat whole brain membranes.; format: cell membranes
[4] = Therapeutic index by the ratio between LD50 to HD50
Mus musculus [5] = test: Hypnotic dose was determined by observing loss of righting reflex for a minimum period of 30 sec in 50% of treated mice after i.v. administration.; format: functional
Summary of the method: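 Male CFLP mice (25–35 g), tested in the light period. Groups of eight received an i.v. lateral tail vein injection over 10 s (10 mL kg-1) on a μmol/kg dose series, e.g. 2–16, with extra doses added. Vehicle was saline for amine salts; standards were in HPCD/saline, emulsion or saline. HD50 with 95% confidence limits was obtained by probit analysis of the fraction showing LRR ≥30 s.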

[6] = target: GABA-A receptor; anion channel (Bos taurus) (UniProt P10063+P08220+P20237+P08219+P10064+P22300); test: Concentration required to potentiate GABA-evoked currents in voltage-clamped bovine chromaffin cells by 300%; format: functional
Summary of the method: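 Adult bovine chromaffin cells, primary culture, recorded 4 h to 2 days after plating. Whole-cell patch clamp, continuous superfusion with 140 mM NaCl, 2.8 mM KCl, 2 mM MgCl2, 1 mM CaCl2, 10 mM HEPES (pH 7.2). CsCl-based pipette solution, room temperature (18–22 °C). Currents filtered at 500 Hz. Steroid concentration enhancing the GABA-evoked response by 300% of control was interpolated; mean ± SEM of N cells.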

SMILES	SD (Mus musculus [1])	HD50 (Mus musculus [2])	IC50 [3] [µM]	selectivity ratio [4]	HD50 (Mus musculus [5]) [µM/kg]	POT [6] [nM]
CC(=O)SCC(=O)[C@H]1CC[C@H]2[C@@H]3CC[C@H]4C[C@H](O)[C@@H](N5CCOC(C)(C)C5)C[C@]4(C)[C@H]3CC[C@]12C	Convulsant	Convulsant	0.032			
CC(=O)[C@H]1CC[C@H]2[C@@H]3CC[C@H]4C[C@H](O)[C@@H](N5CCOCC5)C[C@]4(C)[C@H]3C(=O)C[C@]12C			2.56	4.6	34.6	
CC[C@@H]1CN([C@H]2C[C@@]3(C)[C@@H](CC[C@H]4[C@@H]5CC[C@H](C(C)=O)[C@@]5(C)CC(=O)[C@@H]43)C[C@@H]2O)CCO1			0.317	5.8	8.7	910
CCCC(C)C1(CC)C(=O)NC(=S)NC1=O (stereo not drawn) [THIOPENTAL]			29.5	3.7	83	30000
CC(=O)[C@H]1CC[C@H]2[C@@H]3CC[C@H]4C[C@H](O)[C@@H](N5C[C@@H](C)O[C@@H](C)C5)C[C@]4(C)[C@H]3C(=O)C[C@]12C			3.2	5.8	14.4	
CC(=O)[C@H]1CC[C@H]2[C@@H]3CC[C@H]4C[C@H](O)[C@@H](N5CCO[C@H](C(C)C)C5)C[C@]4(C)[C@H]3C(=O)C[C@]12C			0.09	9.9	3.4	
C[C@]12C[C@H](N3CCOCC3)[C@@H](O)C[C@@H]1CC[C@@H]1[C@@H]2CC[C@]2(C)[C@@H](C(=O)CCl)CC[C@@H]12			0.171	6.1	8.5	150
CC(=O)[C@H]1CC[C@H]2[C@@H]3CC[C@H]4C[C@H](O)[C@@H](N5CCOC(C)(C)C5)C[C@]4(C)[C@H]3CC[C@]12C			0.107		17.4	120
CC(=O)[C@H]1CC[C@H]2[C@@H]3CC[C@H]4C[C@H](O)CC[C@]4(C)[C@H]3CC[C@]12C [BREXANOLONE]			0.091		10	105
CC(C)c1cccc(C(C)C)c1O [PROPOFOL]				3.5	68	2000
CC(=O)SCC(=O)[C@H]1CC[C@H]2[C@@H]3CC[C@H]4C[C@H](O)[C@@H](N5CCOC(C)(C)C5)C[C@]4(C)[C@H]3C(=O)C[C@]12C			0.261		7.9	245
CC(=O)[C@H]1CC[C@H]2[C@@H]3CC[C@H]4C[C@H](O)[C@@H](N5CCSC(C)(C)C5)C[C@]4(C)[C@H]3C(=O)C[C@]12C			0.209	16.3	13.7	
C[C@]12C[C@H](N3CCOCC3)[C@@H](O)C[C@@H]1CC[C@H]1[C@@H]3CC[C@H](C(=O)CCl)[C@@]3(C)CC(=O)[C@@H]12	Convulsant	Convulsant	9.04			1500
